Sampled rows, rich in hits. Any-hit rate of the full collection: about 4%.
TAAR1 antagonist: human TAAR1 antagonism | Q96RJ0 | 360,000 tested, 1.5% active | inhibition, % at 3 µM | CHO RD-HGA16 TAAR1, Fluo-8 calcium fluorescence, antagonist;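 active = inhibition above a per-plate cutoff, the mean inhibition of test compounds on that plate plus 3 SD, cut at about 49% in these data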
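Assay system: RD-HGA16 CHO cells with stable hTAAR1 and Gα16 / Reagent: EC80 β-phenethylamine stimulus / Doses: 3 µM, single point / Timing: dye loading 75 min at 37 °C, then 30 min room temperature / Measured by: Fluo-8 intracellular calcium dye fluorescence, real-time kinetic reads / Controls: vehicle wells and EC80 agonist wells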
GPR7 antagonist: antagonists of human GPR7 (neuropeptides B/W receptor 1) | GPR7-expressing cells, fluorescence antagonist assay | inhibition, % at 4.4 µM | P48145 | 290,000 tested, 1.1% active; in the data active = inhibition above about 16%, passing the limit was not always enough;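 note: cells stimulated with the agonist NPW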
Target sequence (P48145 whole entry, looked up): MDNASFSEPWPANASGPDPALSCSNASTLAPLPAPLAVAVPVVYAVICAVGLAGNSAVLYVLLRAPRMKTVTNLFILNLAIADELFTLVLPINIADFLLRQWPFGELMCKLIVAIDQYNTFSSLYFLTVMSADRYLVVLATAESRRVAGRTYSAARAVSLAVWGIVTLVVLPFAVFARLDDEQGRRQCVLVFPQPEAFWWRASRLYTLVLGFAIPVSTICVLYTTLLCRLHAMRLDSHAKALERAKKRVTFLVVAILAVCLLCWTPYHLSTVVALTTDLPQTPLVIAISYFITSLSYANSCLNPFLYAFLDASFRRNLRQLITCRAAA
TAAR1 ag: human TAAR1 agonism. CHO RD-HGA16 TAAR1, Fluo-8 calcium fluorescence; vehicle wells 0%, saturating PEA agonist 100%. activation, % at 3 µM. 360,000 tested, 0.99% active;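 active = activation above the mean activation of all test compounds in the run plus 3 SD, cut at about 38% in these data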
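Test system: RD-HGA16 (CHO) cells co-expressing Gα16 and hTAAR1 | Doses: Single dose, 3 µM | Schedule: 17-24 h seeding, 75 min 37 °C dye, 30 min RT | Evaluation: % activation from peak over basal fluorescence ratio, DMSO-to-PEA scaled | Technique: Kinetic Fluo-8 calcium fluorescence | Benchmarks: Low control DMSO, high control PEA (EC100)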
MPTP block: blocks calcium-induced mitochondrial swelling; isolated mouse mitochondria, Ca2+ swelling absorbance, 30 min; inhibition, % at 10 µM; 360,000 tested, 1.4% active; AID 602449;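 active = inhibition of 50% or more, scaled per plate between neutral and stimulator controls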
DAGLB inh: blocks human DAGLB lipase activity. Q8NCG7. HEK293T DAGLB membrane lysate, EnzChek fluorogenic substrate. inhibition, % at 5.17 µM. 340,000 tested, 0.059% active. AID 504411; in the data active = inhibition above about 34%
MPTP counter: Rhodamine 123 counter-screen of mitochondrial pore hits; shares compounds with MPTP block; inhibition, % at 10 µM; isolated mitochondria, membrane potential, Rhodamine 123 fluorescence; 5,000 tested, 78% active; in the data active = inhibition above about 22%
Large screens that a line does not name were inactive (follow-up assays come after a bar, where shown).

CC(C)(C)c1ccc(NC(=O)N2CCN(c3ccc([N+](=O)[O-])cn3)CC2)cc1	MPTP block 67 | MPTP counter 54
CC1NC(C)(C)Cc2c1ccc1ccccc21 (stereo unspecified)	none
COC[C@H]1CCCN1[C@H]1CS(=O)(=O)N[C@@H]1COCc1ccccc1	none (no result: GPR7 antagonist, DAGLB inh)
Cc1ccccc1/C=N/Nc1ccnc2cc(Cl)ccc12	MPTP block 99 | MPTP counter 91
Cc1nc2cc(-c3ccsc3-n3c(C)ccc3C)[nH]n2c(=O)c1Cl	MPTP block 67 | MPTP counter 51
Cc1ccc(OCc2nc3ccccc3n2C(C)C(=O)Nc2c(C)cccc2C)cc1 (stereo unspecified)	none (no result: GPR7 antagonist, DAGLB inh)
Cc1ccc(S(=O)(=O)N(C)C)cc1NC(=O)CN1C(=O)NC2(CCc3ccccc32)C1=O (stereo unspecified)	none (no result: GPR7 antagonist)
CC(=O)c1ccc(NC(=O)Nc2ccc(S(=O)(=O)N3CCCC3)cc2)cc1	MPTP block 80 | MPTP counter 93
Cn1nc(C(F)(F)F)c(-c2cccc(C(F)(F)F)c2)c1NC(=O)Nc1ccc(F)cc1	MPTP block 78.8 (no result: DAGLB inh) | MPTP counter 81.7
O=C(Nc1ccc(F)cc1)Nc1ccc(S(=O)(=O)N2CCCC2)cc1	TAAR1 antagonist 51, TAAR1 ag 48, MPTP block 83 (no result: GPR7 antagonist) | MPTP counter 100
O=C(/C=C/c1cccc([N+](=O)[O-])c1)NCCSCc1cccc(Cl)c1	MPTP block 63.3 | MPTP counter 56.0
CCC(C)Nc1nc(OC(C(F)(F)F)C(F)(F)F)nc(OC(C(F)(F)F)C(F)(F)F)n1 (stereo unspecified)	MPTP block 60.0 | MPTP counter 59.6
CC(C)N=C(NC#N)SCc1ccccc1F	none
CCCCc1c(C)c(C#N)c2[nH]c3ccccc3n2c1=O	MPTP block 83 | MPTP counter 96
O=C(Cc1ccc(Br)cc1)NCCc1ccc(Cl)cc1Cl	MPTP block 50.2 | MPTP counter 68.0
CC(=O)C1=C(c2ccccc2)NC(=S)NC1c1ccc(O)c(O)c1 (stereo unspecified)	none
Cn1nc(OC(=O)Nc2cccc(Cl)c2)cc1C(F)(F)F	MPTP block 88 | MPTP counter 87
COc1ccc(NC(=O)c2ccccc2SCc2ccccc2)cc1	none (no result: GPR7 antagonist)
CCOC(=O)c1ccc(-n2[nH]c(-c3ccccc3)cc2=O)cc1	MPTP block 88 | MPTP counter 79
O=C(COc1ccc(Br)cc1)Nc1ccncc1	MPTP block 54.7 | MPTP counter 57.6
Fc1ccc(NC(=S)Nc2ccc(F)c(Cl)c2)cc1Cl	MPTP block 92 (no result: TAAR1 antagonist, TAAR1 ag) | MPTP counter 89
CC(=O)Nc1ccc(C(=O)Nc2ccc(S(=O)(=O)N3CCCCC3)cc2)cc1	none
C[C@@H]1CN([C@H](C)CO)C(=O)c2ccccc2-c2ccccc2CO[C@@H]1CN(C)C(=O)Nc1ccccc1	none (no result: GPR7 antagonist, MPTP block, DAGLB inh)
N#Cc1ccc(Sc2nc3ccccc3[nH]2)cc1C#N	none
CCN(CC)S(=O)(=O)c1ccc(S(=O)(=O)N(Cc2ccccn2)Cc2ccco2)cc1	none
CSCCNC(=O)C1(C)CCN1C(=O)c1ccc(C(C)(C)C)cc1 (stereo unspecified)	none (no result: GPR7 antagonist, DAGLB inh)
COc1ccc(S(=O)(=O)NC(=O)C2(C)CCN2C(=O)CC2CC2)cc1 (stereo unspecified)	none (no result: GPR7 antagonist, DAGLB inh)
O=C1/C(=C/c2ccc(O)cc2)SC(=S)N1CC1CCCO1 (stereo unspecified)	MPTP block 60.3 | MPTP counter 69.8
CCOC(=O)c1ccc(S(=O)(=O)N2CCNCC2)cc1	none
O=[N+]([O-])c1ccc(OCCCCN2CCc3ccccc3C2)cc1	none
CCOC(=O)c1sc(NC(=O)Nc2ccc(F)cc2)nc1C	TAAR1 antagonist 62, MPTP block 73 | MPTP counter 84
COc1ccc(-c2nc(CN3CCN(c4ncnc5ccccc45)CC3)c(C)o2)c(OC)c1	MPTP block 66 | MPTP counter 29
Cc1ccc(OCCN2C(=O)C(=O)c3cc(C)ccc32)cc1	none
COc1ccc(N2C(=O)N3[C@@H]4c5ccccc5OC[C@@H]4[C@@H](c4ccccc4)[C@@]3(C)C2=O)cc1	none (no result: GPR7 antagonist)
CC(C)(C)NS(=O)(=O)c1ccc(CCC(=O)Nc2cc(Cl)ccc2Oc2ccccc2)cc1	none
CCN(CC)CCN(C)C(c1cc2ccccc2o1)c1nnnn1C(C)(C)C (stereo unspecified)	none (no result: GPR7 antagonist, DAGLB inh)
Cc1ccccc1OCCCSc1nc2ccccc2[nH]1	MPTP block 68 | MPTP counter 99

Source: PubChem
